Where “and” joins values, the source holds several entries; their conditions need not be identical. Identical values can stand only once.

Endothelial PAS domain-containing protein 1 (Homo sapiens), sequence (Q99814 whole entry, looked up, the tested form may be a part): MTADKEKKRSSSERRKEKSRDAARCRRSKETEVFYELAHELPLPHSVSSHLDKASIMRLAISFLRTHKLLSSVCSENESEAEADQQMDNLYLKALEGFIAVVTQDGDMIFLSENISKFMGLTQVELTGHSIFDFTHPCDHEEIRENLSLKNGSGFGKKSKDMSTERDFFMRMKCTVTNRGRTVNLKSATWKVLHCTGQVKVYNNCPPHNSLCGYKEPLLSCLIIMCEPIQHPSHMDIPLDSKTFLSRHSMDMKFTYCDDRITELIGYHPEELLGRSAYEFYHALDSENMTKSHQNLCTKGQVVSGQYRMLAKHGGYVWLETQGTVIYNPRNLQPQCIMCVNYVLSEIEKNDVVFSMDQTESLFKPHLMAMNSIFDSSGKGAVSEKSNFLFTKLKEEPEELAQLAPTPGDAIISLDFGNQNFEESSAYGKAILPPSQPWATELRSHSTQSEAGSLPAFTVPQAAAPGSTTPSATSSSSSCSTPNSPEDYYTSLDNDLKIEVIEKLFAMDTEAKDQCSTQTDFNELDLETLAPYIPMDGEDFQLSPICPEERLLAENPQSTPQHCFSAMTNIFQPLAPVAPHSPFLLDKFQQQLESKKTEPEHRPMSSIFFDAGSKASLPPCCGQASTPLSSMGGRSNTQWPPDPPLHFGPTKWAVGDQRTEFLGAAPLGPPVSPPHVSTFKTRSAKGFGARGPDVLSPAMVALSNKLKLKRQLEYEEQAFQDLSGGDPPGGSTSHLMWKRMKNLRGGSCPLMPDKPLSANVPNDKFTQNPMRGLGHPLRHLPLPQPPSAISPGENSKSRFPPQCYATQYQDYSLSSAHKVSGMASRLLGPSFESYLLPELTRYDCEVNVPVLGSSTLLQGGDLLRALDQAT

For the assay, the target named is Endothelial PAS domain-containing protein 1 (Homo sapiens) (UniProt Q99814). Nature of the assay: HIF-1a and HIF-2a reporter inhibitors, SAR follow-up, cell-based, luminescence, MIAPaCa-2, 786-0, panel (AID 652011). The following applies: MIAPaCa-2/PANC HIF reporter, luciferase luminescence, desferoxamine, overnight, HIF2a PANC, run 2; at 99 µM (top of the series). In short, it runs like this:
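Probe or stimulus: desferoxamine stimulus / Schedule: overnight compound incubation at 37 °C, 10 min reagent / Dosing: compounds from 10 mM and 0.3125 mM stocks, 1% DMSO final / Signal: luciferase luminescence with One-Glo reagent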
A word on the inhibition: it is the drop in the measured response relative to a control, in per cent. With `CNC(=O)CCc1nc(-c2ccc(Cl)cc2)no1`, the inhibition was -17.8%.

Consider `CCNC(=O)CCc1nc(-c2ccc(C(C)C)cc2)no1`, for which the inhibition was -41.3%.

For the molecule `CCCCc1ccc(-c2noc(CCC(=O)NC(C)(C)C)n2)cc1`, the inhibition was 89%.

As for `CCC(C)NC(=O)CCc1nc(-c2ccccc2)no1` (stereo not given), the inhibition was -3.82%.

As to `CNC(=O)CCc1nc(-c2ccc(F)cc2)no1`, the inhibition was 8.8%.

`CC(C)(C)NC(=O)CCc1nc(-c2ccccc2)no1`: the inhibition is -18.9%.

With `CCc1ccc(-c2noc(CCC(=O)NC3CC3)n2)cc1`, the inhibition is -46.2%.

For the molecule `CCNC(=O)CCc1nc(-c2ccc(OCC)cc2)no1`, the inhibition is -15.1%.

Take `CC(C)CNC(=O)CCc1nc(-c2ccc(C(C)(C)C)cc2)no1`: the inhibition worked out at 65.5%.

Turning to `CCOc1ccc(-c2noc(CCC(=O)NC)n2)cc1`, the inhibition was 112%.

As for `CC(C)(C)c1ccc(-c2noc(CCC(=O)NC3CCC3)n2)cc1`, the inhibition turned out to be 90.3%.

On to `CN(C)C(=O)CCc1nc(-c2ccc(C(C)(C)C)cc2)no1`, for which the inhibition was 42.5% and -5.18%.

Take `CC(C)(C)c1ccc(-c2noc(CCC(=O)NC3CCCCC3)n2)cc1`: the inhibition stood at 104%.

For `CC(C)(C)c1ccc(-c2noc(CCC(=O)Nc3cccc([N+](=O)[O-])c3)n2)cc1`, the inhibition came to 86.3%.

In the case of `O=C(O)CCc1nc(-c2ccccc2)no1`, the inhibition was found to be 45.4%.

Regarding `CC(C)(C)c1ccc(-c2noc(CCC(=O)NCc3ccco3)n2)cc1`, the inhibition was 99.3% and 99%.

`CCCCc1ccc(-c2noc(CCC(=O)NC3CC3)n2)cc1`: the inhibition was 16%.

For `CC(C)(C)c1ccc(-c2noc(CCC(=O)N3CCCCC3)n2)cc1`, the inhibition is 106%.

`CCNC(=O)CCc1nc(-c2ccccc2)no1`: the inhibition is 13%.

`CNC(=O)CCc1nc(-c2ccc(OC)cc2)no1`: the inhibition was -21.8%.

For the molecule `COc1ccccc1NC(=O)CCc1nc(-c2ccc(C(C)(C)C)cc2)no1`, the inhibition was determined as 123%.

As for `CC(C)(C)c1ccc(-c2noc(CCC(=O)O)n2)cc1`, the inhibition came out at 124%.

As to `CNC(=O)CCc1nc(-c2ccc(C(C)C)cc2)no1`, the inhibition worked out at 8.04%.

As for `CCNC(=O)CCc1nc(-c2ccc(CC)cc2)no1`, the inhibition was -47%.

In the case of `CCc1ccc(-c2noc(CCC(=O)NC(C)CC)n2)cc1` (stereo not given), the inhibition was -30.6%.

Take `CNC(=O)CCc1nc(-c2ccccc2)no1`: the inhibition is -73.5% and 30.8%.

In the case of `CCNC(=O)CCc1nc(-c2cccc(OC)c2)no1`, the inhibition is -12.7%.

Consider `CCOc1ccccc1NC(=O)CCc1nc(-c2ccc(C(C)(C)C)cc2)no1`, for which the inhibition was determined as 112%.

Regarding `CC(C)(C)c1ccc(-c2noc(CCC(N)=O)n2)cc1`, the inhibition is 124% and 92.8%.

Consider `CCc1ccc(-c2noc(CCC(=O)NC)n2)cc1`, for which the inhibition is -49.2%.

Values taken from PubChem BioAssay AID652011 (Sanford-Burnham Center for Chemical Genomics, 2013).
